≈ marks a conversion by molar mass, not a printed value.
Tests used:
[1] = tested on: MCF7; test: Cytotoxicity against estrogen receptor-positive human MCF7 cells assessed as inhibition of cell proliferation at 25 ug/ml after 24 hrs by MTT assay; assay type: functional; details: MCF7, 24 h
Method in brief: (§1)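 MTT assay on MCF-7 human breast cancer cells, Taxol as reference; percentage inhibition of cell proliferation read at graded concentrations from 0.1 to 50 μg/mL (typically five or six levels per compound); IC50 in μg/mL derived from the inhibition series.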

[2] = tested on: Staphylococcus aureus; test: Antibacterial activity against Staphylococcus aureus at […] after 24 hrs by agar diffusion method; assay type: functional
Method in brief: (§2)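 Single-concentration antibacterial screen at 100 μg/50 μL per test against the standard bacterial strains.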

[3] = tested on: Pseudomonas aeruginosa; test: Antibacterial activity against Pseudomonas aeruginosa at 100 ug/[…] after 24 hrs by agar diffusion method; assay type: functional; method in brief: as §2
[4] = tested on: Escherichia coli; test: Antibacterial activity against Escherichia coli at […] after 24 hrs by agar diffusion method; assay type: functional; method in brief: as §2
[5] = tested on: MCF7; test: Cytotoxicity against estrogen receptor-positive human MCF7 cells assessed as inhibition of cell proliferation at 10 ug/ml after 24 hrs by MTT assay; assay type: functional; details: MCF7, 24 h; method in brief: as §1
[6] = tested on: Bacillus subtilis; test: Antibacterial activity against Bacillus subtilis at […] after 24 hrs by agar diffusion method; assay type: functional; method in brief: as §2
[7] = tested on: MCF7; test: Cytotoxicity against estrogen receptor-positive human MCF7 cells assessed as inhibition of cell proliferation at 5 ug/ml after 24 hrs by MTT assay; assay type: functional; details: MCF7, 24 h; method in brief: as §1
[8] = tested on: MCF7; test: Cytotoxicity against estrogen receptor-positive human MCF7 cells assessed as inhibition of cell proliferation at 1 ug/ml after 24 hrs by MTT assay; assay type: functional; details: MCF7, 24 h; method in brief: as §1
[9] = tested on: MCF7; test: Cytotoxicity against estrogen receptor-positive human MCF7 cells assessed as inhibition of cell proliferation at 50 ug/ml after 24 hrs by MTT assay; assay type: functional; details: MCF7, 24 h; method in brief: as §1
[10] = tested on: MCF7; test: Cytotoxicity against estrogen receptor-positive human MCF7 cells assessed as inhibition of cell proliferation after 24 hrs by MTT assay; assay type: functional, cell-based; method in brief: as §1
[11] = tested on: Staphylococcus aureus; test: Antibacterial activity against Staphylococcus aureus after 18 to 24 hrs by broth microdilution method; assay type: functional
[12] = tested on: Pseudomonas aeruginosa; test: Antibacterial activity against Pseudomonas aeruginosa after 18 to 24 hrs by broth microdilution method; assay type: functional
[13] = tested on: Bacillus subtilis; test: Antibacterial activity against Bacillus subtilis after 18 to 24 hrs by broth microdilution method; assay type: functional
[14] = tested on: Escherichia coli; test: Antibacterial activity against Escherichia coli after 18 to 24 hrs by broth microdilution method; assay type: functional
[15] = tested on: Rattus norvegicus; test: Antiinflammatory activity in Wistar rat assessed as protection against carrageenan-induced paw edema at 100 mg/kg, po administered 1 hr before carrageenan challenge measured after 2 hrs; assay type: functional
[16] = tested on: MCF7; test: Cytotoxicity against estrogen receptor-positive human MCF7 cells assessed as inhibition of cell proliferation at 4 ug/ml after 24 hrs by MTT assay; assay type: functional; details: MCF7, 24 h; method in brief: as §1
[17] = tested on: Rattus norvegicus; test: Antiinflammatory activity in Wistar rat assessed as protection against carrageenan-induced paw edema at 100 mg/kg, po administered 1 hr before carrageenan challenge measured after 3 hrs; assay type: functional
[18] = tested on: Rattus norvegicus; test: Antiinflammatory activity in Wistar rat assessed as protection against carrageenan-induced paw edema at 100 mg/kg, po administered 1 hr before carrageenan challenge measured after 1 hr; assay type: functional
[19] = tested on: MCF7; test: Cytotoxicity against estrogen receptor-positive human MCF7 cells assessed as inhibition of cell proliferation at 2 ug/ml after 24 hrs by MTT assay; assay type: functional; details: MCF7, 24 h; method in brief: as §1
[20] = tested on: MCF7; test: Cytotoxicity against estrogen receptor-positive human MCF7 cells assessed as inhibition of cell proliferation at 3 ug/ml after 24 hrs by MTT assay; assay type: functional; details: MCF7, 24 h; method in brief: as §1
[21] = tested on: Rattus norvegicus; test: Antiinflammatory activity in Wistar rat assessed as protection against carrageenan-induced paw edema at 100 mg/kg, po administered 1 hr before carrageenan challenge measured after 4 hrs; assay type: functional
[22] = tested on: Rattus norvegicus; test: Antiinflammatory activity in Wistar rat assessed as protection against carrageenan-induced paw edema at 100 mg/kg, po administered 1 hr before carrageenan challenge measured after 30 mins; assay type: functional
[23] = Homo sapiens, MCF7, 24 h, read-out: IC50

MIC [11] | MIC [12] | MIC [13] | MIC [14] | Structure (SMILES) | inhibition at 25 µg/mL [1] | inhibition zone (IZ) [2] | inhibition zone (IZ) [3] | inhibition zone (IZ) [4] | inhibition at 10 µg/mL [5] | inhibition zone (IZ) [6] | inhibition at 5 µg/mL [7] | inhibition at 1 µg/mL [8] | inhibition at 50 µg/mL [9] | IC50 [10, 23] | Activity [15] | Activity [17] | Activity [18] | Activity [21] | Activity [22] | other results
 |  |  |  | Cc1nn(-c2ccccc2)c2c1C(c1ccc([N+](=O)[O-])cc1)C(C#N)=C(N)O2 (stereo unspecified) | 85.5% | 8 mm | 8 mm | 15 mm | 30.8% | 7 mm | 12.5% | 2.04% | 96.4% | 15.1 µg/mL |  |  |  |  |  | 
3.12 µg/mL (≈ 9.13 µM) | 1.56 µg/mL (≈ 4.56 µM) | 3.12 µg/mL (≈ 9.13 µM) | 1.56 µg/mL (≈ 4.56 µM) | Cc1[nH]nc2c1C(c1c(F)c(F)c(F)c(F)c1F)C(C#N)=C(N)O2 (stereo unspecified) | 45.1% | 18 mm | 15 mm | 14 mm | 16.2% | 15 mm | 6.96% | 1.1% | 65.6% | 45.5 µg/mL |  |  |  |  |  | 
 |  |  |  | Cc1[nH]nc2c1C(c1cccnc1)C(C#N)=C(N)O2 (stereo unspecified) | 25.2% |  |  |  | 16.3% |  | 10.1% | 0.41% | 75% | 35.4 µg/mL |  |  |  |  |  | 
3.12 µg/mL (≈ 12.1 µM) | 3.12 µg/mL (≈ 12.1 µM) | 3.12 µg/mL (≈ 12.1 µM) | 3.12 µg/mL (≈ 12.1 µM) | Cc1n[nH]c2c1C(c1cccs1)C(C#N)=C(N)O2 (stereo unspecified) |  | 15 mm | 14 mm | 20 mm |  | 18 mm | 61.7% | 0.28% |  | 4.44 µg/mL | 50.8% | 64.5% | 38.8% | 51.6% | 23.5% | inhibition at 4 µg/mL [16]: 41.8%; inhibition at 2 µg/mL [19]: 19.1%; inhibition at 3 µg/mL [20]: 22%
 |  |  |  | CC(C)Cc1ccc(C(C)C(=O)O)cc1 (stereo unspecified) [IBUPROFEN] |  |  |  |  |  |  |  |  |  |  | 52.7% | 72.3% | 41.6% | 64.4% | 38% | 
 |  |  |  | Cc1[nH]nc2c1C1(C(=O)Nc3ccccc31)C(C#N)=C(N)O2 (stereo unspecified) | -5.9% | 13 mm | 10 mm | 12 mm | 0.51% | 11 mm | -3.16% | -1.26% | -4.93% |  | 54.7% | 69.8% | 36.1% | 51.6% | 23.5% | 
 |  |  |  | Cc1[nH]nc2c1C(c1ccc(O)cc1)C(C#N)=C(N)O2 (stereo unspecified) |  | 13 mm | 15 mm | 15 mm |  |  |  |  |  |  |  |  |  |  |  | 
 |  |  |  | Cc1nn(-c2ccccc2)c2c1C1(C(C#N)=C(N)O2)c2ccccc2-c2ccccc21 |  | 12 mm | 16 mm | 13 mm |  | 11 mm |  |  |  |  | 45.2% | 65.5% | 30.5% | 56.6% | 23.5% | 
 |  |  |  | Cc1nn(-c2ccccc2)c2c1C(c1ccccc1)C(C#N)=C(N)O2 (stereo unspecified) | 55.5% | 6 mm | 9 mm | 14 mm | 26.9% | 8 mm | 22.4% | 1.67% | 84.1% | 25.8 µg/mL | 42.4% | 53.7% | 27.7% | 48.3% | 11.7% | 
6.25 µg/mL (≈ 18.1 µM) | 3.12 µg/mL (≈ 9.07 µM) | 6.25 µg/mL (≈ 18.1 µM) | 12.5 µg/mL (≈ 36.3 µM) | Cc1nn(-c2ccccc2)c2c1C(c1ccc(O)cc1)C(C#N)=C(N)O2 (stereo unspecified) | 30.8% | 15 mm | 15 mm | 16 mm | 22.9% | 17 mm | 5.96% | 2.1% | 50.2% | 47.5 µg/mL | 43.8% | 56.9% | 30.5% | 50.5% | 11.7% | 
 |  |  |  | Cc1ccc(C2C(C#N)=C(N)Oc3[nH]nc(C)c32)cc1 (stereo unspecified) |  | 10 mm | 15 mm |  |  | 10 mm |  |  |  |  |  |  |  |  |  | 
6.25 µg/mL (≈ 13.9 µM) | 6.25 µg/mL (≈ 13.9 µM) | 6.25 µg/mL (≈ 13.9 µM) | 3.12 µg/mL (≈ 6.96 µM) | Cc1[nH]nc2c1C(c1cccc(Oc3nc(Cl)c(Cl)cc3Cl)c1)C(C#N)=C(N)O2 (stereo unspecified) | 42.4% | 16 mm | 15 mm | 23 mm | 34.6% | 21 mm | 16.3% | 0.41% | 50.1% | 42.8 µg/mL | 64.3% | 70.9% | 47.2% | 53.8% | 23.5% | 
3.12 µg/mL (≈ 8.46 µM) | 6.25 µg/mL (≈ 16.9 µM) | 3.12 µg/mL (≈ 8.46 µM) | 3.12 µg/mL (≈ 8.46 µM) | Cc1nn(-c2ccccc2)c2c1C1(C(=O)Nc3ccccc31)C(C#N)=C(N)O2 (stereo unspecified) | 64.6% | 14 mm | 15 mm | 21 mm | 40.3% | 19 mm | 26.6% | 19.3% | 86.5% | 16.8 µg/mL | 46.5% | 68.8% | 25% | 47.2% | 23.5% | 
 |  |  |  | COc1ccc(C2C(C#N)=C(N)Oc3c2c(C)nn3-c2ccccc2)cc1 (stereo unspecified) | 11.6% | 5 mm | 6 mm | 10 mm | 8.99% | 4 mm | 4.19% | 0.76% | 30% |  | 39.7% | 52.6% | 25% | 45% | 11.7% | 
3.12 µg/mL (≈ 7.43 µM) | 3.12 µg/mL (≈ 7.43 µM) | 6.25 µg/mL (≈ 14.9 µM) | 6.25 µg/mL (≈ 14.9 µM) | Cc1nn(-c2ccccc2)c2c1C(c1cccc(Oc3ccccc3)c1)C(C#N)=C(N)O2 (stereo unspecified) |  | 15 mm |  | 18 mm |  |  |  |  |  |  |  |  |  |  |  | 
6.25 µg/mL (≈ 11.9 µM) | 6.25 µg/mL (≈ 11.9 µM) | 6.25 µg/mL (≈ 11.9 µM) | 12.5 µg/mL (≈ 23.8 µM) | Cc1nn(-c2ccccc2)c2c1C(c1cccc(Oc3nc(Cl)c(Cl)cc3Cl)c1)C(C#N)=C(N)O2 (stereo unspecified) |  | 16 mm | 16 mm | 14 mm |  | 15 mm |  |  |  |  |  |  |  |  |  | 
 |  |  |  | Cc1[nH]nc2c1C1(C(C#N)=C(N)O2)c2ccccc2-c2ccccc21 |  | 10 mm | 17 mm | 10 mm |  | 10 mm |  |  |  |  |  |  |  |  |  | 
 |  |  |  | Cc1[nH]nc2c1C(c1ccc(C3C(C#N)=C(N)Oc4n[nH]c(C)c43)cc1)C(C#N)=C(N)O2 (stereo unspecified) | 24.8% |  |  |  | 24.4% |  | 23.4% | 11.4% | 26.7% |  |  |  |  |  |  | 
 |  |  |  | CC(=O)O[C@H]1C(=O)[C@@]2(C)[C@H]([C@H](OC(=O)c3ccccc3)[C@]3(O)C[C@H](OC(=O)[C@H](O)[C@@H](NC(=O)c4ccccc4)c4ccccc4)C(C)=C1C3(C)C)[C@]1(OC(C)=O)CO[C@@H]1C[C@@H]2O [PACLITAXEL] |  |  |  |  |  |  |  |  |  |  |  |  |  |  |  | IC50 ([10]; mcf7): 15 nM

Structure (SMILES) | MIC [11] | MIC [12] | MIC [13] | MIC [14] | inhibition at 25 µg/mL [1] | inhibition zone (IZ) [2] | inhibition zone (IZ) [3] | inhibition zone (IZ) [4] | inhibition at 10 µg/mL [5] | inhibition zone (IZ) [6] | inhibition at 5 µg/mL [7] | inhibition at 1 µg/mL [8] | inhibition at 50 µg/mL [9] | IC50 [10, 23] | Activity [15] | Activity [17] | Activity [18] | Activity [21] | Activity [22] | other results
O=C(O)c1cn(C2CC2)c2cc(N3CCNCC3)c(F)cc2c1=O [CIPROFLOXACIN] | 1.56 µg/mL (≈ 4.71 µM) | 1.56 µg/mL (≈ 4.71 µM) | 1.56 µg/mL (≈ 4.71 µM) |  |  |  |  |  |  |  |  |  |  |  |  |  |  |  |  | 

Reference: ChEMBL document CHEMBL2062449, “Eco-friendly synthesis and biological evaluation of substituted pyrano[2,3-c]pyrazoles” (Bioorg Med Chem Lett, 2012)
